# Shown are actives, neighbours in structure and some others; about 1.5% of the full set was active somewhere.
# APJ agonist = agonists of human apelin receptor APJ, primary screen, CHO-K1 cells, PathHunter beta-arrestin, luminescence. P35414. 0% DMSO wells, 100% apelin. activation, % at 20 µM. 330,000 compounds, 0.11% hits. AID 2520, 2010;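 active = activation more than six SD over the plate average, tested at 20 µM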;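 also: 0% = DMSO alone and 100% = apelin-13 at 10 nM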
#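 Material: engineered CHO-K1 APJ arrestin reporter cells; amount: 1000 CHO-K1 reporter cells seeded per well; incubation: compound stimulation 90 min at 25 °C, detection 60 min; signal: luminescent beta-gal fragment complementation, chemiluminescent substrate; read-out basis: APJ agonist activity; controls: DMSO-only wells as negative, 10 nM Apelin-13 as positive control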
# APJ antagonist = antagonists of human apelin receptor APJ, primary screen, CHO-K1 cells, beta-arrestin complementation, luminescence; P35414; inhibition, % at 20 µM; 330,000 compounds, 0.32% hits; AID 2521, 2010;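 active = inhibition above about 40% at 20 µM, limit read from the data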;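 also: cells challenged with 10 nM apelin-13 agonist together with compound; plate controls were apelin-13 plus DMSO wells for no effect and DMSO wells lacking apelin-13 for full effect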
# EBI2 antag = EBI2 receptor antagonists, beta-arrestin recruitment, primary screen, cell-based, luminescence, 7a,25-OHC stimulation, uHTS; 360,000 compounds, 0.81% hits; AID 651636, 2012; 7a,25-OHC stimulated; G-protein coupled receptor 183 (Homo sapiens), P32249; inhibition, % at 5 µM; in the data active = inhibition above about 38%;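 also: enzyme fragment complementation signal reports receptor beta-arrestin coupling in cells; 0% = agonist plus DMSO wells and 100% = wells without agonist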
# CCR6 antag = CCR6 receptor antagonists, primary screen, cell-based, CHO-K1, luminescence, beta-arrestin, uHTS; 340,000 compounds, 0.49% hits; inhibition, % at 20 µM; CHO-K1 CCR6 PathHunter beta-arrestin, CCL20-stimulated;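 active = compounds whose inhibition of the agonist-driven luminescence signal at 20 µM reaches about 50%, limit read from the data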;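 also: cells stimulated with CCL20 at 14 nM final; plate controls were DMSO with CCL20 for no effect and DMSO without agonist for full effect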
# Target sequence (P51684 whole entry, looked up): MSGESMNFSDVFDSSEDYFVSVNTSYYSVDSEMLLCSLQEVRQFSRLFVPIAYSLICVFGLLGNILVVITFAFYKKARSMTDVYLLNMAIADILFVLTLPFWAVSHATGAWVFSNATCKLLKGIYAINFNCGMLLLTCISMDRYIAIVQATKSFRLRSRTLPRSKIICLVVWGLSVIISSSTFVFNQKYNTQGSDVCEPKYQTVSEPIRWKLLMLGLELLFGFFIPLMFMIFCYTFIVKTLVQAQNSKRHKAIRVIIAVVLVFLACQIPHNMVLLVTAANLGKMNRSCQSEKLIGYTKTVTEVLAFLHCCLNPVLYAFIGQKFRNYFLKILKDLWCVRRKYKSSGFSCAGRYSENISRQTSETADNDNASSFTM
# CXCR6 inh = CXCR6 receptor inhibitors, primary screen, cell-based, beta-arrestin, luminescence, CHO-K1 PathHunter, 1536-well | inhibition, % at 20 µM | 360,000 compounds, 0.36% hits; in the data active = inhibition above about 34%, passing the limit was not always enough;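 also: antagonist mode with CXCL16 agonist at 10 nM final; 0% = 10 nM CXCL16 with DMSO and 100% = unstimulated wells without agonist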
# Target sequence (O00574 whole entry, looked up): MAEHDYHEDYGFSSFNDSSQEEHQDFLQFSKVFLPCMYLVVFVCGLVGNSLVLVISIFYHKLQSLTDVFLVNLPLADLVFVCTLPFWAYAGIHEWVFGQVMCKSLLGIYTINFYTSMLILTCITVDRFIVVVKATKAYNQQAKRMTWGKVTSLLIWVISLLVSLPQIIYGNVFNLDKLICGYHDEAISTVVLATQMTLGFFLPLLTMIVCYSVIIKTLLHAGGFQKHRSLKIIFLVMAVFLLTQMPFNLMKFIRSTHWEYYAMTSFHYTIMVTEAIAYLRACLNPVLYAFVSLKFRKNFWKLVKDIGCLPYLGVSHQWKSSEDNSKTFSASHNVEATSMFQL
# EBI2 antag conf = EBI2 antagonist hit retest, beta-arrestin, confirmation, cell-based, single concentration, luminescence, 7a,25-OHC stimulation. inhibition, % at 5 µM. 2,400 compounds, 29% hits. 7a,25-OHC antagonism. shares compounds with EBI2 antag;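 active = inhibition of at least 50%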
# EBI2 agonist = EBI2 agonist activity of antagonist hits, confirmation, counter-screen for EBI2 antagonist project, cell-based, single concentration, agonist mode, luminescence. 2,400 tested, under 10 active. shares compounds with EBI2 antag. EBI2-expressing cells, 60 min; 0% vehicle, 100% 7α,25-dihydroxycholesterol control. activation, % at 5 µM;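 active = activation of at least 50%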
# bGal cs = E. coli beta-galactosidase enzyme inhibition, confirmation, counter-screen for EBI2 antagonist project, biochemical, luminescence, single concentration. shares compounds with EBI2 antag. purified beta-galactosidase, luminescent Galacton Star, 15 min. inhibition, % at 5 µM. 2,400 compounds, 1% hits. AID 652176, 2013;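 active = replicate-average signal at least 3 plate SD below neutral wells, shown as high inhibition, flagging enzyme-inhibiting false positives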;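 also: 0% = DMSO wells with enzyme and 100% = wells lacking enzyme; higher means stronger loss of beta-gal luminescence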
# * marks the source's active call; other numbers are inactive results; x = no result given.
SMILES,APJ agonist,APJ antagonist,EBI2 antag,CCR6 antag,CXCR6 inh,EBI2 antag conf,EBI2 agonist,bGal cs
Cn1c(=O)c2c(nc(N/N=C/c3ccc(OC(=O)c4ccco4)cc3)n2Cc2ccccc2Cl)n(C)c1=O,1.4,-11.9,54.2*,-2.8,-9.7,33.7,0.5,10.9
Cc1cccc(Nc2nc(-c3c(C)nc4ccccn34)cs2)c1,-1.4,14.9,63.1*,4.1,1.2,54.4*,1.1,7.3
O=[N+]([O-])c1ccc(O)c(/C=N/NC2=NS(=O)(=O)c3ccccc32)c1,-3.5,3.7,9.5,10.2,1.5,x,x,x
O=C1CC2(CCN(C(=O)C3CC(=O)N(c4ccccc4)C3)CC2)Oc2ccccc21 (configuration not stated),-5.7,-48.8,64.5*,-2.1,-0.6,21.5,0.9,6.0
O=C(Nc1ccc2ccccc2c1)[C@@H]1C[C@H]1[C@@H](NP(=O)(c1ccccc1)c1ccccc1)c1ccccc1,-6.3,11.2,59.2*,3.5,6.0,11.3,-0.8,-12.9
COc1ccc(N2CCN(C(=O)c3ccc(C)cc3)CC2)c([N+](=O)[O-])c1,0.1,13.9,19.3,6.1,5.2,x,x,x
CC(C)CC(N)c1csc(Nc2ncccn2)n1 (configuration not stated),x,x,-5.9,x,-0.1,x,x,x
O=C(NNC(=O)c1ccccc1C(F)(F)F)c1csc(N2CCOCC2)n1,-0.9,6.9,-3.5,-0.5,-11.6,x,x,x
COc1ccc(OCCN2CCN(C(=O)c3ccc(OC)cc3)CC2)cc1,-1.3,-14.0,43.7,6.0,9.7,x,x,x
CC1CCCC(NC(=O)c2cc(S(=O)(=O)N3CCCCC3)c[nH]2)C1C (configuration not stated),x,x,-7.2,x,7.1,x,x,x
COc1ccc2cc(C(=O)N3CCN(c4ccccc4F)CC3)[nH]c2c1,0.2,-0.9,65.5*,3.5,-5.3,57.7*,1.5,6.6
O=C(c1cc(-c2ccccc2)on1)N1CCN(Cc2ccc3c(c2)OCO3)CC1,0.8,15.0,49.6*,4.7,-3.5,6.8,1.2,3.6
O=C(NCC[C@H]1CC[C@@H](NC(=O)C2CCOCC2)[C@@H](CO)O1)Nc1ccc(Cl)cc1,x,x,-7.1,x,x,x,x,x
COc1ccc(N(C(=O)Cn2nnc(-c3ccc(Cl)cc3)n2)C(C(=O)NCC2CCCO2)c2ccc(C)cc2)cc1 (configuration not stated),-4.1,-4.8,61.3*,-0.3,-5.9,21.7,-0.7,-7.0
O=C(Nc1ccccc1)Nc1ncc(C(F)(F)F)cc1Cl,x,x,-6.3,x,1.6,x,x,x
COc1ccc(CCNc2ccc(C)cc2)cc1,-3.2,-8.4,53.9*,10.8,-3.3,40.4,-1.9,-5.5
C[C@H](CO)N1C[C@H](C)[C@@H](CN(C)S(C)(=O)=O)Oc2ccc(NC(=O)Cn3cnnn3)cc2C1=O,-1.8,5.4,-9.2,-1.8,-2.7,x,x,x
COc1ccc([C@H]2CN(c3ccc(OC)cc3)C(=O)[C@@H]2CC(=O)Nc2ccccc2)cc1,x,x,46.4*,x,14.1,52.5*,-0.7,-14.2
C=CCC1(CC=C)CCCN1C(=O)c1ccc2oc(CCCC)nc2c1,x,x,5.7,x,-7.3,x,x,x
COc1cccc(N2CCN(C(=O)c3cc4c(s3)-c3ccccc3OC4)CC2)c1,-0.4,9.3,42.4,-0.4,5.9,x,x,x
O=C(Nc1ccccc1)N1CCC(c2ccccc2)C1 (configuration not stated),-2.2,28.4,28.9,-3.0,3.1,x,x,x
COc1ccc(C(=O)/C=C/C(=O)N(Cc2ccccc2OC)C(C(=O)NC2CCCCC2)c2ccncc2)c(O)c1 (configuration not stated),-5.2,6.1,5.7,14.5,0.8,x,x,x
O=C(Nc1cc(S(=O)(=O)Nc2ccc(Cl)cc2)ccc1N1CCCCC1)c1ccc(F)cc1,-2.6,-10.5,29.4,14.3,14.8,x,x,x
O=C(NCc1ccc(F)cc1)c1cc(C2CCCCN2S(=O)(=O)Cc2ccccc2)on1 (configuration not stated),x,x,10.7,x,5.3,x,x,x
Cc1nn(-c2nc3ccccc3s2)c(N)c1-c1ccc(Cl)cc1,-0.6,13.5,53.9*,0.9,10.8,52.8*,0.3,10.3
SMILES,APJ agonist,APJ antagonist,EBI2 antag,CCR6 antag,CXCR6 inh,EBI2 antag conf,EBI2 agonist,bGal cs
COc1ccccc1CNc1cc(CSc2ccc(Cl)cc2)nc(C)n1,-3.2,-11.1,48.5*,-1.4,14.0,31.9,0.8,-1.4
Cc1cccc(/C=N/NC(=O)c2cc(-c3cccnc3)nc3c2c(C)nn3-c2ccccc2)c1,-1.0,-3.2,43.5*,4.6,8.5,38.0,-1.5,-16.1
Nc1nc(SCC(=O)Nc2ccc(Cl)c(S(=O)(=O)N3CCOCC3)c2)n[nH]1,-3.2,-11.5,1.4,5.5,2.1,x,x,x
O=C(COc1ccc(Br)cc1)Nc1ccc(S(=O)(=O)Nc2ccccn2)cc1,2.2,-7.5,43.5*,3.5,2.4,25.4,-0.9,-10.3
Cc1ccc(/C=C/C(=O)NC(=S)N2CCN(c3ccc(F)cc3)CC2)cc1,-2.9,-14.5,47.7*,-6.5,-8.2,21.4,-0.6,-10.3
CNC(=S)Nc1ccc(OC(F)(F)F)cc1,-1.3,0.3,7.4,1.1,-0.3,x,x,x
N#Cc1ccc(C(=O)Nc2cc(S(=O)(=O)Nc3ccc(Cl)cc3)ccc2N2CCCCC2)cc1,-0.7,-15.2,52.4*,13.1,-4.6,33.4,0.8,3.5
CCOC(=O)C1CCN(C(=O)COc2cc(C)c(Br)cc2C)CC1,-1.2,-2.8,70.8*,11.7,-6.5,37.0,0.2,-5.2
COc1ccc(NC(=S)NN(C)C(=S)Nc2ccc(OC)cc2)cc1,-1.6,-27.2,67.0*,6.0,1.6,24.2,0.4,-0.1
CCCCCCN1C[C@H](n2cc(C3CC3)nn2)[C@@H](O)C[C@@H]1c1ccccc1,x,x,-2.7,x,-11.2,x,x,x
O=c1[nH]c(CN2CCN(S(=O)(=O)/C=C/c3ccccc3)CC2)nc2cc(Cl)ccc12,-1.5,2.8,70.7*,13.9,-1.4,41.2,-1.6,-11.6
CCN(CC)C(=O)CSc1nc2c(sc(=S)n2-c2ccccc2)c(=O)n1Cc1ccco1,-2.9,5.0,56.6*,26.8,13.8,37.2,-0.4,8.0
